{"source": "ChEMBL document CHEMBL1687708", "about": "“Efficacy of oritavancin in a murine model of Bacillus anthracis spore inhalation anthrax” (Antimicrob Agents Chemother, 2008)", "assay_type_in_all_cases": "functional", "key": {"Bacillus cereus [1]": {"tested_on": "Bacillus cereus", "assay": "Ratio of MIC for Bacillus cereus ATCC 4342 selected after 20 daily cycles of drug selection followed by 5 days of nonselective growth to MIC for Bacillus cereus ATCC 4342", "how_it_was_run": "(§1)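 B. cereus ATCC 4342 went through stepwise selection for 20 cycles in cation-adjusted Mueller-Hinton broth with doubling drug dilutions. Each cycle was seeded from the previous day's 0.5× MIC wells, in two independent rounds per drug. Selectants showing a fourfold or greater MIC rise were passaged 5 days without drug. Their MICs were then read alongside the parent strain. Oritavancin assays carried 0.002% polysorbate 80 throughout.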"}, "Bacillus cereus [2]": {"tested_on": "Bacillus cereus", "assay": "Antimicrobial activity against Bacillus cereus ATCC 4342 by broth microdilution method", "how_it_was_run": "as §1"}, "Bacillus cereus [3]": {"tested_on": "Bacillus cereus", "assay": "Antimicrobial activity against Bacillus cereus ATCC 4342 selected after 20 daily cycles of drug selection followed by 5 days of nonselective growth by broth microdilution method", "conditions": "ATCC 4342, 120 h", "how_it_was_run": "as §1"}}, "data": [{"compound": "CC1(C)S[C@@H]2[C@H](NC(=O)Cc3ccccc3)C(=O)N2[C@H]1C(=O)O", "note": "[PENICILLIN G]", "values": [{"measurement": "Ratio", "setting": "Bacillus cereus [1]", "result": ">8"}, {"measurement": "MIC", "setting": "Bacillus cereus [2]", "result": 0.008, "unit": "µg/mL"}, {"measurement": "MIC", "setting": "Bacillus cereus [3]", "result": "> 0.06", "unit": "µg/mL"}]}, {"compound": "CO[C@H]1/C=C/O[C@@]2(C)Oc3c(C)c(O)c4c(O)c(c(/C=N/N5CCN(C)CC5)c(O)c4c3C2=O)NC(=O)/C(C)=C\\C=C\\[C@H](C)[C@H](O)[C@@H](C)[C@@H](O)[C@@H](C)[C@H](OC(C)=O)[C@@H]1C", "note": "[RIFAMPIN]", "values": [{"measurement": "Ratio", "setting": "Bacillus cereus [1]", "result": 8}, {"measurement": "MIC", "setting": "Bacillus cereus [2]", "result": 0.03, "unit": "µg/mL"}, {"measurement": "MIC", "setting": "Bacillus cereus [3]", "result": 0.25, "unit": "µg/mL"}]}]}
